Calls of active or inactive are those of the source. The rule behind the calls is not given here.
Columns and labels:
[1] = molecular target: Mannose-binding protein C (Homo sapiens) (UniProt P11226); test: Binding affinity to MBP at 1 mM
Outline: (§1)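 FimH-CRD (10 μg/mL), DC-SIGN-CRD-Fc (2.5 μg/mL) or MBP (10 μg/mL) coated overnight at 4 °C in 20 mM HEPES pH 7.4, 150 mM NaCl, 10 mM CaCl2. Competition against streptavidin-peroxidase TM-PAA polymer as in the FimH ELISA, test compounds at 1 mM. D-mannose at 50 mM as positive control.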

[2] = molecular target: T1, CD209 antigen (Homo sapiens) (UniProt Q9NNX6); test: Binding affinity to Fc-IgG-tagged DC-SIGN carbohydrate recognizing domain at 1 mM; outline: as §1
T1 sequence (whole entry): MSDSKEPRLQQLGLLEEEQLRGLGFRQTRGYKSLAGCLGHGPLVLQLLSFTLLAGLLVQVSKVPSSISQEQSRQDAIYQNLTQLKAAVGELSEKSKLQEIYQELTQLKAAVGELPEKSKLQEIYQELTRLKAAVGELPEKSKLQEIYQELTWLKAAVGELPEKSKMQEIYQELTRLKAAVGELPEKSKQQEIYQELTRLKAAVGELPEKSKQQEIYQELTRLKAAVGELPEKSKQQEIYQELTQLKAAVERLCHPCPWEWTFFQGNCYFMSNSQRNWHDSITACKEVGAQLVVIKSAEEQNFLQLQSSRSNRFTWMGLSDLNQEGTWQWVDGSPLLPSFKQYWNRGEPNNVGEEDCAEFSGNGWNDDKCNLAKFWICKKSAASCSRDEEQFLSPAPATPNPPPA

[3] = Dissociation constant, pKa of the compound by NMR spectrometric analysis; assay type: physicochemical
[4] = Lipophilicity, log D at pH 7.4 by miniatured shake flask method; assay type: physicochemical; details: buffer
Outline: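 Octanol-saturated 0.1 M phosphate pH 7.4 containing analyte at 1 μM, overlaid with octanol at two volume ratios, three wells each. Shaken 2 h at 25 °C, then centrifuged; aqueous phase measured by LC-MS. log D computed from depletion. Accepted when the ratio means agree within 0.1.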

[5] = Permeability coefficient, log Pe of the compound by PAMPA method; assay type: ADME
Outline: (§2)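 PAMPA with GIT-0 lipid, donor analyte 50 μM at pH 5.0, 6.2 and 7.4 in quadruplicate, 16 h undisturbed incubation. Donor and acceptor quantified by UV and LC-MS.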

[6] = Permeability of the compound assessed as membrane retention by PAMPA method; assay type: ADME; outline: as §2
[7] = Thermodynamic solubility of the compound at pH 6.5 after 24 hrs by LC-MS analysis; assay type: physicochemical; details: buffer, read-out: Therm_solubility
Outline: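 1 mg solid in 250 μL 50 mM phosphate pH 6.5, sonicated 15 min, shaken 2 h at 25 °C, left 24 h. pH measured, then filtered and diluted; concentration determined by LC-MS.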

[8] = Stability of the compound in simulated gastrointestinal fluid assessed as compound remaining after 2 hrs by LC-MS analysis; assay type: physicochemical; details: read-out: Stability
[9] = Stability of the compound in simulated intestinal fluid assessed as compound remaining after 2 hrs by LC-MS analysis; assay type: physicochemical; details: read-out: Stability
Outline: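 Simulated intestinal fluid (phosphate, NaOH, pancreatin, pH 6) at 37 °C, compound at 10 μM, 500 rpm. Samples at 0-120 min MeCN-quenched; LC-MS as % remaining versus initial.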

[10] = Cmax in plasma of urinary tract infection C3H/HeN mouse model at 50 mg/kg, iv administered as single dose measured after 6 hrs by LC-MS analysis; assay type: ADME, organism-based; set-up: dose 50 mg/kg, route intravenous
Outline: (§3)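 Female C3H/HeN mice (19-25 g) dosed once iv at 50 mg/kg in 100 μL PBS via tail vein. Blood and urine (10 μL) sampled at 6 min, 30 min, 1, 2, 4, 6, 8 and 24 h. Proteins precipitated with methanol, centrifuged, and supernatant quantified by LC-MS.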

[11] = Cmax in urine of urinary tract infection C3H/HeN mouse model at 50 mg/kg, iv administered as single dose measured after 6 hrs by LC-MS analysis; assay type: ADME, organism-based; set-up: dose 50 mg/kg, route intravenous; outline: as §3
[12] = AUC (0 to 24 hrs) in plasma of urinary tract infection C3H/HeN mouse model at 50 mg/kg, iv administered as single dose measured after 6 hrs by LC-MS analysis; assay type: ADME, organism-based; set-up: time < 24 hr, dose 50 mg/kg, route intravenous; outline: as §3
[13] = AUC (0 to 24 hrs) in urine of urinary tract infection C3H/HeN mouse model at 50 mg/kg, iv administered as single dose measured after 6 hrs by LC-MS analysis; assay type: ADME, organism-based; set-up: time < 24 hr, dose 50 mg/kg, route intravenous; outline: as §3
[14] = AUC (0 to 24 hrs) in urine of urinary tract infection C3H/HeN mouse model at 50 mg/kg, po administered as single dose measured after 6 hrs by LC-MS analysis; assay type: ADME, organism-based; set-up: time < 24 hr, dose 50 mg/kg, route oral
Outline: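 Female C3H/HeN mice (19-25 g) gavaged once at 50 mg/kg. Compound dissolved in DMSO and diluted in 1% Tween-80/PBS as a suspension, or given in 200 μL PBS. Blood and urine sampled at 6 min to 24 h, methanol-precipitated, and analysed by LC-MS. For the prodrug, both parent and carboxylate metabolite were measured.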

Escherichia coli [15] = test: Antibacterial activity against Escherichia coli […] infected in urinary tract infection C3H/HeN mouse model assessed as log reduction in bacterial CFU in urine of mouse at 50 mg/kg, po administered as single dose 1 hr before infection and measured after 3 hrs post infection; assay type: functional; details: route intravenous, in the assay text read “iv administered” for “po administered”
Escherichia coli [16] = test: Antibacterial activity against Escherichia coli […] infected in urinary tract infection C3H/HeN mouse model assessed as log reduction in bacterial CFU in bladder of mouse at 50 mg/kg, po administered as single dose 1 hr before infection and measured after 3 hrs post infection; assay type: functional; details: route intravenous, in the assay text read “iv administered” for “po administered”
Escherichia coli [17] = test: Antibacterial activity against Escherichia coli […] infected in urinary tract infection C3H/HeN mouse model assessed as log reduction in bacterial count in kidney of mouse at 50 mg/kg, iv administered as single dose 1 hr before infection and measured after 3 hrs post infection; assay type: functional, organism-based; set-up: dose 50 mg/kg
Outline: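 Female C3H/HeN mice given antagonist iv (100 μL PBS, tail vein) or po as suspension, then infected. Infection: isoflurane anaesthesia, bladder emptied, 50 μL UTI89 at about 10^9-10^10 CFU/mL via transurethral catheter. Six mice per group, killed 3 h post-inoculation. Kidneys plated on EMB agar. Reduction taken against the 3 h untreated control mean; Mann-Whitney test.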

Liver = test: Metabolic stability of the compound in mouse liver microsomes assessed as Cyp 450-mediated degradation at 2 uM after 30 mins by LC-MS analysis in presence of NADPH; details: 0.5 h
Escherichia coli [18] = test: Antibacterial activity against Escherichia coli […] infected in urinary tract infection C3H/HeN mouse model assessed as reduction in bacterial count in kidney of mouse at 50 mg/kg, iv administered as single dose 1 hr before infection and measured after 3 hrs post infection
[19] = molecular target: Type 1 fimbrin D-mannose specific adhesin (Escherichia coli K-12, UniProt P08191); test: Competitive inhibition of His-tagged FimH carbohydrate recognizing domain expressed in Escherichia coli HM125 using ABTS-substrate after 3 hrs by […] assay
Type 1 fimbrin D-mannose specific adhesin, sequence (P08191 whole entry, the tested form may be a part): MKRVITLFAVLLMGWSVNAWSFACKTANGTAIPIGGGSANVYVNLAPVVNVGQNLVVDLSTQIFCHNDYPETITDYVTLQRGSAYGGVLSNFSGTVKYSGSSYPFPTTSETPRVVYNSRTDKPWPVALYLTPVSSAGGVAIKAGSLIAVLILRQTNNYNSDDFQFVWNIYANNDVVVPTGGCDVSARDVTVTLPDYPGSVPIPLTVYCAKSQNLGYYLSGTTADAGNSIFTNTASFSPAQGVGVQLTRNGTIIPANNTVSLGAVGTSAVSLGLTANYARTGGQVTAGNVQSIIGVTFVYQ
Outline: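 FimH-CRD-Th-6His from E. coli HM125 coated at 10 μg/mL overnight at 4 °C and blocked with 3% BSA. 4-fold compound dilutions in HEPES buffer pH 7.4 (5% DMSO) plus streptavidin-peroxidase TM-PAA polymer, 3 h at 25 °C. ABTS developed 4 min and read at 415 nm. Duplicates; heptyl mannoside reference on each plate.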

[20] = molecular target: Type 1 fimbrin D-mannose specific adhesin (Escherichia coli K-12) (UniProt P08191); test: Ratio IC50 for compound to IC50 for n-heptyl R-D-mannopyranoside for His-tagged FimH expressed in Escherichia coli HM125
Type 1 fimbrin D-mannose specific adhesin (Escherichia coli K-12), sequence (P08191 whole entry): as the sequence (P08191 whole entry, the tested form may be a part) above
Outline: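 FimH-CRD-Th-6His (10 μg/mL) coated overnight at 4 °C in 20 mM HEPES, 150 mM NaCl, 1 mM CaCl2, pH 7.4, then blocked with 3% BSA. 4-fold compound dilutions in 5% DMSO competed with streptavidin-peroxidase TM-PAA polymer for 3 h at 25 °C. ABTS read at 415 nm, duplicates. IC50 divided by the IC50 of the heptyl mannoside reference run on the same plate.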

[21] = Plasma protein binding in human by miniatured equilibrium dialysis method; assay type: ADME, cell-free; details: read-out: PPB (converted)
Outline: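 Human plasma adjusted to pH 7.5 with analyte at 10 μM, dialysed against 0.1 M phosphate pH 7.5 (MWCO 12-14 K) for 5 h at 37 °C in triplicate. Compartments MeCN-precipitated and measured by LC-MS; fb = 1 − cbuffer/cplasma.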

[22] = Plasma protein binding […] by LC-MS analysis; assay type: ADME, cell-free; details: read-out: PPB (converted)
Escherichia coli [23] = test: Antibacterial activity against Escherichia coli […] infected in urinary tract infection C3H/HeN mouse model assessed as log reduction in bacterial CFU in urine of mouse at 50 mg/kg, iv administered as single dose 1 hr before infection and measured after 3 hrs post infection; assay type: functional
Outline: (§4)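 Female C3H/HeN mice dosed iv into the tail vein in 100 μL PBS, then infected transurethrally under isoflurane with 50 μL UPEC UTI89 (~10^9–10^10 CFU/mL; LB 24 h static 37 °C, PBS-washed). Six mice per group, killed 3 h post-inoculation. Urine, bladder and kidneys plated on EMB agar. Log CFU reduction taken against the 3 h untreated control baseline; Mann-Whitney test.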

Escherichia coli [24] = test: Antibacterial activity against Escherichia coli […] infected in urinary tract infection C3H/HeN mouse model assessed as log reduction in bacterial CFU in bladder of mouse at 50 mg/kg, iv administered as single dose 1 hr before infection and measured after 3 hrs post infection; assay type: functional; outline: as §4

Mannose-binding protein C (Homo sapiens), sequence (P11226 whole entry): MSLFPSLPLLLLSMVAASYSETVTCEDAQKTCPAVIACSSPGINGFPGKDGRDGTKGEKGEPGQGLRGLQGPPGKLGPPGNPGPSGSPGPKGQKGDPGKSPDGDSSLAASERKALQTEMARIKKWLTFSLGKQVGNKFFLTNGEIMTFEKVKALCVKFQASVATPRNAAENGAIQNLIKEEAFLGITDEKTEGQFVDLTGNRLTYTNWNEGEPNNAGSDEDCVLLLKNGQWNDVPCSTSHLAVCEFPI

SMILES | Activity [1] | Activity [2] | pKa [3] | logD [4] | permeability [5] | permeability [6] [%] | solubility thermodynamic at 24 h [7] [µg/mL] | remaining at 2 h [8] [%] | remaining at 2 h [9] [%] | Cmax [10] [ng/mL] | Cmax [11] [µg/mL] | AUC(0-t) at 24 h [12] [ng·h/mL] | AUC(0-t) at 24 h [13] [µg·h/mL] | FC (Escherichia coli [15]) | Activity (Escherichia coli [17]) | Stability (Liver) | Activity (Escherichia coli [18]) | Ratio IC50 [20] | fraction unbound [21] | fraction unbound [22] | also measured
O=C([O-])c1ccc(-c2ccc(O[C@H]3O[C@H](CO)[C@@H](O)[C@H](O)[C@@H]3O)c(Cl)c2)cc1.[Na+] | inactive | inactive | 3.98 | -0.77 | impermeable | 3.5 | > 3000 | 80 | 80 | 39400 | 588 | 20800 | 210 | 2 | Active | Stable | Active |  |  |  | AUC(0-t) at 24 h [14]: 2700 ng·h/mL; FC (Escherichia coli [16]): 4
O=C([O-])c1ccc(-c2ccc(O[C@H]3O[C@H](CO)[C@@H](O)[C@H](O)[C@@H]3O)cc2)cc1.[Na+] | inactive | inactive | 3.88 |  | impermeable |  | > 3000 |  |  | 34400 | 510 | 19300 | 140 |  | Active | Stable | Active | 0.15 | 0.27 | 0.27 | IC50 [19]: 17.1 nM; FC (Escherichia coli [23]): >2; FC (Escherichia coli [24]): 4.5
CCCCCCCO[C@H]1O[C@H](CO)[C@@H](O)[C@H](O)[C@@H]1O | inactive | inactive |  | 1.65 |  | 21 | > 3000 | 80 | 80 | 35000 | 951 | 34300 | 2470 | 1.5 | Active |  | Active | 1 | 0.19 | 0.19 | 
